# Lipid droplet = inhibitors of hepatocyte lipid droplet formation, primary screen, imaging, high-throughput imaging, BODIPY stain; AID 1656, 2009; 240,000 compounds, 0.4% hits; AML12 mouse hepatocytes, oleate lipid droplets; inhibition, % at 6.5 µM;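 active means lipid droplet intensity inhibited by at least 50%, with more than 500 cells counted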
#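 Test system: AML12 mouse liver cells; schedule: overnight exposure; technique: high-content imaging of BODIPY-stained droplets and DAPI nuclei; read-out: % inhibition of corrected integrated BODIPY droplet signal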
# HSP90 refold inh = HSP90 inhibitors, primary screen, cell lysate, luminescence; Heat shock protein HSP 90 (rabbit reticulocyte lysate; luciferase refolding); AID 1789, 2009; 290,000 compounds, 0.91% hits; Rabbit reticulocyte lysate, luciferase refolding luminescence, 3 h; inhibition, % at 5.6 µM;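 active means inhibition above the screen-wide mean plus 3 SD, computed separately per campaign, cut at about 16% in these data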;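 further: inhibitors lower the luminescence because luciferase stays unfolded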
# HSF1 inh = HSF1 inhibitors in luciferase reporter cells, primary screen, cell-based, NIH3T3, luminescence; NIH3T3-HGL HSE-luciferase, MG132-induced, luminescence 8 h; active compounds read low; activity change, negative = inhibition, % at 7.5 µM (by protocol); 300,000 compounds, 0.77% hits;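 active means more than half of replicate wells show activity change below -50%, luminescence cut by over half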;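 further: luciferase reports HSF-1 transcriptional activity via heat shock element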
# NS3 helicase inh = inhibitors of HCV NS3 helicase, primary screen, biochemical, Cy5 molecular beacon fluorescence. NS3 helicase DNA unwinding. inhibition, % at 10.9 µM. 290,000 compounds, 0.56% hits. AID 1800, 2009;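 active means inhibition above the mean of all tested compounds plus 3 SD, set per campaign, cut at about 35% in these data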
#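 System: NS3 helicase fragment of HCV / Schedule: 1 h at 25 °C / Control set: DMSO alone as 0% and 110 µM thioflavine S as 100% / Reagent: Cy5/quencher beacon DNA duplex and ATP to start / Technique: Cy5 fluorescence / Replication: singlicate / Evaluation: % inhibition of end-to-start signal ratio versus controls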
# HSF-1 act = HSF-1 activators, primary screen, NIH3T3-HGL cells, MG132 stress, luminescence, single point | 300,000 compounds, 1.7% hits | AID 504408, 2011 | activation, % at 9 µM | NIH3T3-HGL HSF-1 luciferase reporter, 8 h; 100% = twice DMSO control signal;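 active means mean replicate activation of at least 50% with a set share of replicates each reaching 50%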
# Numbers stand for hits; - = inactive; . = no result given. Shown are actives, neighbours in structure and some others; about 3.8% of the full set was active somewhere.
SMILES,Lipid droplet,HSP90 refold inh,HSF1 inh,NS3 helicase inh,HSF-1 act
Cc1ccc(NC(=O)CCC(=O)c2cccs2)cc1,-,-,-,-,-
Cc1ccc(NC(=O)COC(=O)Cn2cnc3ccccc32)cc1S(=O)(=O)N(C)C,-,-,-83,-,-
COc1ccc2cc3c(N)nn(C(=O)c4ccc(Cl)c([N+](=O)[O-])c4)c3nc2c1,-,-,-,-,-
S=C(Nc1ccc(Cl)cc1)Nc1cccc2cnccc12,-,-,-,-,61
Cc1cc(C)c2[nH]c(=O)c(CN(Cc3ccco3)C(=S)NCC3CCCO3)cc2c1 (stereo not drawn),-,-,-,-,70
Cc1cccc(C)c1Nc1nnc(SC/C(O)=C(\C#N)c2nc3ccccc3[nH]2)s1,-,-,-,-,-
CC(C)(C)c1ccc2c(c1)N(CC(=O)O)C(=O)CO2,.,-,-,-,-
Brc1ccc(COc2cccc3cccnc23)cc1,.,.,-,.,65
Cc1cccc(-c2noc(CCC(=O)NCCc3ccccc3)n2)c1,-,-,-,-,-
N#C/C(=C\c1ccc(Cl)cc1)c1nc2ncccc2[nH]1,.,-,-,-,54
Cc1cc(C)n2nc(C(=O)N/N=C/c3cccc(Cl)c3)nc2n1,-,-,-,-,56
CCOC(=O)c1c(C)[nH]c(C(=O)COC(=O)C2(C)CC2(Cl)Cl)c1C (stereo not drawn),-,-,-,-,56
CC(=O)Cn1c(CN2CCN(C(=O)c3ccco3)CC2)nc2c1c(=O)n(C)c(=O)n2C,-,-,-,-,-
Cc1cc(C)c2c(N)c(-c3nc4ccccc4[nH]3)sc2n1,.,-,-,-,73.2
Nc1ccc(C23CC4CC(CC(CO)(C4)C2)C3)cc1,.,-,-,-,-
COC(=O)C1=C(C)NC(=O)NC1c1ccc(-c2ccccc2Cl)o1 (stereo not drawn),-,-,-,-,-
CC(C)(C)c1[nH]ncc1[N+](=O)[O-],-,-,-,-,52.2
Cc1oc(-c2cc3c(cc2Cl)OCO3)nc1CN1CCCC1c1ccc(F)cc1 (stereo not drawn),-,-,-52,-,-
Oc1ccc(-c2csc(Nc3ncccn3)n2)cc1O,-,-,-,-,89.3
C=CCCC(=O)Nc1nc(C)c(-c2csc(Nc3cc(Cl)ccc3OC)n2)s1,.,-,-,-,-
COc1ccc(CNC(=S)Nc2ccc(F)c(Cl)c2)cc1,-,-,-,-,73
O=C(C1=C[C@@H](c2ccc(Br)cc2)C[C@@H](OCc2ccc(CO)cc2)O1)N1CCN(Cc2ccc3c(c2)OCO3)CC1,-,17,-,-,-
COC(=O)c1ccc2c(c1)C(C)(C)C(/C=C/c1ccc(O)cc1)=[N+]2C,119,-,-,-,85
O=S(=O)(Nc1nc2ccccc2nc1Cl)c1ccc(Br)cc1,-,-,-54,-,-
COC(=O)c1c(NC(C)=O)sc(C)c1C,-,-,-,-,-
SMILES,Lipid droplet,HSP90 refold inh,HSF1 inh,NS3 helicase inh,HSF-1 act
Cn1nc([N+](=O)[O-])c(C(C#N)c2ccccn2)c(Cl)c1=O (stereo not drawn),-,-,-,-,-
CCN(CC)CCCNC(=O)c1cn(CC)c2ccc(S(=O)(=O)N(C)C3CCCCC3)cc2c1=O,-,-,-,-,-
CCOc1cc(-c2nnc(NC(=O)C3=COCCO3)o2)cc(OCC)c1OCC,.,.,-,.,-
CCN(Cc1ccccc1)C(=O)C1CCN(Cc2sccc2C)CC1,-,-,-56,-,-
COc1ccc(-n2c(SCc3ccc([N+](=O)[O-])cc3)nnc2-c2ccc(C)cc2)cc1,-,-,-,-,57
COc1ccc(/C=C/C(=O)c2cccc(-n3cnnn3)c2)cc1O,-,-,-,-,57
CCN(CC)S(=O)(=O)c1cc(C)ccc1NC(=S)Nc1cccnc1,-,-,-,-,-
CN(CCCN1CCOCC1)C(=O)c1cc(COc2cccc(C(F)(F)F)c2)on1,-,-,-,-,-
Cc1cccc(Nc2nc(NCc3ccco3)nc(N)c2[N+](=O)[O-])c1,-,-,-,-,-
CCS(=O)(=O)N1Cc2ccccc2CC1C(=O)Nc1ccc(F)c(F)c1 (stereo not drawn),-,-,-,-,59.5
COc1ccccc1CC(=O)N(CCC1=CCCCC1)c1c(N)n(Cc2ccccc2)c(=O)[nH]c1=O,.,.,-,.,-
COc1ccc(-c2nc(C3CCCCC3)no2)cc1OC,.,-,-,-,81.0
Clc1ccc(-c2ccc(SCc3ccccn3)nn2)cc1,.,-,-,-,81
Cc1nonc1C1CCCN1Cc1cn[nH]c1-c1ccc(-c2ccccc2)cc1 (stereo not drawn),-,-,-,-,61.9
COc1ccccc1CNC(=O)CCCn1nc(C)n2ccnc2c1=O,-,-,-,-,-
O=C(Cc1ccccc1[N+](=O)[O-])NCc1ccc(Cl)cc1Cl,-,-,-,-,81
Oc1ccccc1-c1csc(-c2ccccc2)n1,-,-,-,-,78.9
CCC(=O)N1CCN(c2cc(C)ccc2C)CC1,-,-,-,-,-
c1ccc(CSc2ncnc3c2cnn3-c2ccccc2)cc1,-,-,-59,-,-
COCc1c(C#N)c(NCCc2ccc(F)cc2)nc(C)c1[N+](=O)[O-],-,-,-,-,-
Cc1ccc(N/C=C(/C#N)c2ccsc2)cc1,-,-,-,-,53
Cn1c(=O)c2c(nc(Oc3ccc4ccccc4c3)n2C)n(C)c1=O,-,-,-,-,-
O=C(CNC(=O)c1ccc(Br)o1)NCC(=O)OCc1ccccc1,.,.,-,.,-
O=C(NCc1ccco1)c1ccc(COc2cc(Cl)ccc2Cl)cc1,-,-,-,-,76.1
O=C(CSc1ncnc2c1nnn2Cc1ccccc1)NC1CCCC1,-,-,-,-,58
SMILES,Lipid droplet,HSP90 refold inh,HSF1 inh,NS3 helicase inh,HSF-1 act
CC(/C=C/c1ccco1)=N\NC(=O)COc1ccc(C)c(C)c1,-,-,-,-,78
O=C(Cc1cccs1)N/N=C/C=C\c1ccco1,-,-,-,-,92
CN(Cc1ccco1)S(=O)(=O)c1nnc(NC(=O)c2ccc(F)cc2)s1,-,-,-,-,-
CCOC(=O)C1=C(C)OC(N)=C(C#N)C1c1ccsc1 (stereo not drawn),.,-,-,-,-
CC1=C([N+](=O)[O-])C(c2ccccc2)C2=C(N1)c1ccccc1C2=O (stereo not drawn),-,-,-,-,57
CN=C1S/C(=C\c2cccc(Cl)c2Cl)C(=O)N1C,.,.,-,.,-
